Test [1] concerns Mycolicibacterium smegmatis. The test is described as follows: Antimycobacterial activity against Mycobacterium smegmatis mc2 155 after 48 hrs by microdilution resazurin assay. The test is classed as functional. Conditions: str. MC2 155, 48 h. In short, it runs like this:
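M. smegmatis mc²155 inoculum grown in Dubos medium with 10% ADC. Twofold serial drug dilutions (from 500 to 0.9) in Dubos medium, from 50 mg/mL DMSO stocks. DMSO and isoniazid controls. Sealed plates at 37 °C for 48 h, then 0.01% resazurin added for another 24 h at 37 °C. MIC is the lowest concentration preventing the blue-to-pink change.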

Test [2] has as its system Mycobacterium tuberculosis. The test is described as follows: Antimycobacterial activity against Mycobacterium tuberculosis H37Rv after 6 days by microdilution resazurin assay. The test is classed as functional. The following applies: 144 h. In short, it runs like this:
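Inoculum of virulent M. tuberculosis H37Rv grown in Dubos broth plus 10% ADC. Compounds from 50 mg/mL DMSO stocks, serially diluted twofold in Dubos medium (500 down to 0.9), with DMSO and isoniazid controls. Incubated 6 days at 37 °C, then 0.01% resazurin for 24 h more. MIC read as the lowest concentration without the blue-to-pink shift.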

This passage reports MIC95 results from ChEMBL document CHEMBL1140071, “A new synthetic access to furo[3,2-f]chromene analogues of an antimycobacterial” (2008).

Molecules are shown by their SMILES. ≈ marks a conversion by molar mass, not a printed value.

Consider `CC1(C)C=Cc2c(ccc3oc4c(c23)CCCC4)O1`, for which the figures for the MIC95 in test [1] and in test [2] were more than 500 µg/mL and 120 µg/mL (≈ 472 µM), respectively.

In the case of `CC1(C)C=Cc2c(ccc3oc4ccccc4c23)O1`, the MIC95 in test [1] and in test [2] was 10 µg/mL (≈ 40 µM) throughout.

For the compound `CC1(C)CCc2c(ccc3oc4ccccc4c23)O1`, the MIC95 in test [1] and in test [2] was 10 µg/mL (≈ 39.6 µM) throughout.

As for `CC1(C)CCc2c(ccc3oc(-c4cccnc4)cc23)O1`, the MIC95 in test [1] was 6.2 µg/mL (≈ 22.2 µM); in test [2] it was 10 µg/mL (≈ 35.8 µM).

As for `Cc1c(-c2ccncc2)oc2ccc3c(c12)C=CC(C)(C)O3`, the MIC95 was 6.2 µg/mL (≈ 21.3 µM) in test [1] and 3 µg/mL (≈ 10.3 µM) in test [2].

In the case of `Oc1ccc2oc(-c3ccccc3)cc2c1`, the MIC95 in test [1] stood at 8 µg/mL (≈ 38.1 µM); in test [2], 125 µg/mL (≈ 595 µM).

As to `Oc1ccc2oc(-c3ccncc3)cc2c1`, the figures for the MIC95 in test [1] and in test [2] were more than 50 µg/mL and more than 10 µg/mL, respectively.

For the compound `C#CC(C)(C)Oc1ccc2oc(-c3ccncc3)cc2c1`, the MIC95 is 25 µg/mL (≈ 90.1 µM) in test [1] and 16 µg/mL (≈ 57.7 µM) in test [2].

`CC1(C)C=Cc2c(ccc3c2C2CCCOC2O3)O1` (centres undefined): the MIC95 is 125 µg/mL (≈ 484 µM) in test [1] and 250 µg/mL (≈ 968 µM) in test [2].

`CC1(C)C=Cc2c(ccc3oc(-c4cccc(Br)n4)cc23)O1`: the results for the MIC95 in test [1] and in test [2] were more than 50 µg/mL and more than 10 µg/mL, respectively.

Turning to `CN(C)CCCNc1ccc(-c2cc3c4c(ccc3o2)OC(C)(C)C=C4)cn1`, the MIC95 in test [1] turned out to be 12.5 µg/mL (≈ 33.1 µM); in test [2], 10 µg/mL (≈ 26.5 µM).

On to `CC(=O)OCCCc1coc2ccc3c(c12)C=CC(C)(C)O3`, for which the MIC95 in test [1] and in test [2] was more than 500 µg/mL in each case.

As for `CC1(C)C=Cc2c(ccc3occ(CCCO)c23)O1`, the MIC95 came to 62 µg/mL (≈ 240 µM) in test [1] and 125 µg/mL (≈ 484 µM) in test [2].

For `O=Cc1c(O)ccc2c1C1CCCOC1O2` (centres undefined), the MIC95 in test [1] was more than 125 µg/mL; in test [2], 125 µg/mL (≈ 568 µM).

`CC1(C)CCc2c(ccc3oc(-c4ccccn4)cc23)O1`: the MIC95 was 25 µg/mL (≈ 89.5 µM) in test [1] and 10 µg/mL (≈ 35.8 µM) in test [2].

For the compound `Cc1c(-c2ccncc2)oc2ccc(O)cc12`, the MIC95 in test [1] is more than 50 µg/mL; in test [2], more than 10 µg/mL.

`CC1(C)C=Cc2c(ccc3oc(-c4ccncc4)cc23)O1`: the MIC95 in test [1] was 3 µg/mL (≈ 10.8 µM); in test [2], 2.5 µg/mL (≈ 9.01 µM).

With `CN(C)CCCNc1cccc(-c2cc3c4c(ccc3o2)OC(C)(C)C=C4)n1`, the figures for the MIC95 in test [1] and in test [2] were 12.5 µg/mL (≈ 33.1 µM) and 10 µg/mL (≈ 26.5 µM), respectively.

For the compound `CC1(C)C=Cc2c(ccc3oc(-c4ccccc4)cc23)O1`, the MIC95 is more than 500 µg/mL in test [1] and 32 µg/mL (≈ 116 µM) in test [2].

In the case of `CC1(C)C=Cc2c(ccc3oc(-c4ccc(Br)nc4)cc23)O1`, the MIC95 is more than 50 µg/mL in test [1] and more than 10 µg/mL in test [2].

For `Cc1cc2c3c(ccc2o1)OC(C)(C)C=C3`, the MIC95 in test [1] and in test [2] was more than 500 µg/mL each time.

`NNC(=O)c1ccncc1` [ISONIAZID]: the MIC95 in test [1] came to 12 µg/mL (≈ 87.5 µM); in test [2], 0.1 µg/mL (≈ 0.729 µM).
